This note sets out measurements from ChEMBL document CHEMBL4007473, “Discovery of Potent and Orally Bioavailable GPR40 Full Agonists Bearing Thiophen-2-ylpropanoic Acid Scaffold” (J Med Chem, 2017).

The nature of data set [1]: Mean residence time (last) in Sprague-Dawley rat plasma at 1 mg/kg, iv by LC/MS analysis. Format: ADME, organism-based. Summed up:
(§1)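 Male SD rats (200 ± 20 g), acclimated 7 days, fasted overnight with water; n = 4 per route, 10 mg/kg by oral gavage or 1 mg/kg iv via tail vein. Plasma separated by centrifugation and stored at -80 ℃; drug measured by ESI triple-quadrupole LC-MS. Parameters from non-compartmental analysis, reported as mean ± SD. F = (AUCpo/Dosepo)/(AUCiv/Doseiv) × 100%.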

Data set [2] concerns the target T1, Peroxisome proliferator-activated receptor gamma (Homo sapiens, UniProt P37231).
T1 sequence (P37231 whole entry): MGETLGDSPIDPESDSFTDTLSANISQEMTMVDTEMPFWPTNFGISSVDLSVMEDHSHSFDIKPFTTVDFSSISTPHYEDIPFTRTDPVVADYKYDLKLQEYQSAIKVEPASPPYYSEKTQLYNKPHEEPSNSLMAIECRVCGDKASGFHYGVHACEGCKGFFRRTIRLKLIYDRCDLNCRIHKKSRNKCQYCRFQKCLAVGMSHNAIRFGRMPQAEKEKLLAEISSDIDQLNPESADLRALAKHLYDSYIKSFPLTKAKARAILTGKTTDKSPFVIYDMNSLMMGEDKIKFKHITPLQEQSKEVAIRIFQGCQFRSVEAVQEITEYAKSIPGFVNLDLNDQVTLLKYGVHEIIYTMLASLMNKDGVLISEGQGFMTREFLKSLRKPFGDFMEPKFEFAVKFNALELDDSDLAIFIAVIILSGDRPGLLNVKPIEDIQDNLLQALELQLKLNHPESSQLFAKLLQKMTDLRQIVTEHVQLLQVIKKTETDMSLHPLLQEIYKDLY
Nature of the data set: Agonist activity at PPARgamma (unknown origin) expressed in HEK293T cells by luciferase reporter gene assay. Format: cell-based. (Reporter assays use an easily measured gene product as a stand-in for the process of interest.)

Data set [3] addresses Free fatty acid receptor 1 (Mus musculus) (UniProt Q76JU9). Nature of the data set: Agonist activity at GPR40 in mouse MIN6 cells assessed as increase in 25 mM glucose-stimulated insulin secretion at 300 nM after 1 hr by ELISA. Format: cell-based. Put shortly: (§2)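 MIN6 cells pre-incubated 2 h at 37 ℃ in KRBH buffer with 0.1% BSA, then stimulated 1 h at 37 ℃ with 2 mM or 25 mM glucose, alone or with test agents. Insulin secreted into supernatant quantified by ELISA; mean ± SD of four independent experiments, compared with DMSO.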
For orientation: ELISA stands for enzyme-linked immunosorbent assay.

A further data set has as its system Mus musculus. Nature of the data set: Antidiabetic activity in ICR mouse assessed as decrease in blood glucose AUC at 10 to 20 mg/kg, po administered 30 mins prior to glucose challenge measured 120 mins post dose by OGTT. Format: functional, organism-based. Summed up:
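Six-week-old male ICR mice fasted 16 h, n = 10 per group, dosed orally in 0.5% methylcellulose/20% PEG400 (10 or 20 mg/kg). Oral glucose load 2.5 g/kg by gavage 30 min later. Tail-vein glucose read at -30, 0, 30, 60, 90 and 120 min; AUC0-120 min computed and compared with vehicle.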

For data set [4], the target named is T2, Free fatty acid receptor 1 (Homo sapiens, UniProt O14842). Nature of the data set: Agonist activity at human GPR40 expressed in CHO cells assessed as increase in intracellular Ca2+ flux by Fluo 4-AM dye based assay relative to 3-(4-((2',6'-dimethylbiphenyl-3-yl)methoxy)phenyl)propanoic acid. The format is functional, cell-based. Summed up: (§3)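 CHO cells stably expressing hGPR40 or hGPR120, seeded and incubated overnight at 37 ℃, 5% CO2. Loaded 90 min with Fluo 4-AM (3 μM) and probenecid (2.5 mM) in HBSS/0.1% BSA, washed, equilibrated 10 min. Ca2+ read as change in 585/525 ratio before and after compound addition; EC50 and Emax fitted from curves, Emax relative to reference agonist 4; mean ± SD, three independent experiments.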

Data set [5] can be described thus: Cmax in Sprague-Dawley rat plasma at 1 mg/kg, iv by LC/MS analysis. The format is ADME, organism-based. Also on record: dose 1 mg/kg, route intravenous. Summed up: as §1
Data set [6] deals with Free fatty acid receptor 1 (Mus musculus) (UniProt Q76JU9). Briefly: Agonist activity at GPR40 in mouse MIN6 cells assessed as increase in 25 mM glucose-stimulated insulin secretion at 10 uM after 1 hr by ELISA. The format is cell-based. Summed up: as §2
The nature of data set [7]: Half life in Sprague-Dawley rat plasma at 1 mg/kg, iv by LC/MS analysis. The format is ADME, organism-based. Summed up:
as §1

Data set [8] can be described thus: AUC (0 to t) in Sprague-Dawley rat plasma at 10 mg/kg administered via oral gavage by LC/MS analysis. The format is ADME, organism-based. Put shortly: as §1
Data set [9] deals with Free fatty acid receptor 1 (Mus musculus) (UniProt Q76JU9). Nature of the data set: Agonist activity at GPR40 in mouse MIN6 cells assessed as increase in 2 mM glucose-stimulated insulin secretion at 0.1 to 3 uM after 1 hr by ELISA. Format: cell-based. Put shortly: as §2
A short description of data set [10]: Cmax in Sprague-Dawley rat plasma at 10 mg/kg administered via oral gavage by LC/MS analysis. Format: ADME, organism-based. Set-up: dose 10 mg/kg, route oral. Put shortly:
as §1

Data set [11] deals with T3, Free fatty acid receptor 4 (Homo sapiens, UniProt Q5NUL3).
T3 sequence (Q5NUL3 whole entry): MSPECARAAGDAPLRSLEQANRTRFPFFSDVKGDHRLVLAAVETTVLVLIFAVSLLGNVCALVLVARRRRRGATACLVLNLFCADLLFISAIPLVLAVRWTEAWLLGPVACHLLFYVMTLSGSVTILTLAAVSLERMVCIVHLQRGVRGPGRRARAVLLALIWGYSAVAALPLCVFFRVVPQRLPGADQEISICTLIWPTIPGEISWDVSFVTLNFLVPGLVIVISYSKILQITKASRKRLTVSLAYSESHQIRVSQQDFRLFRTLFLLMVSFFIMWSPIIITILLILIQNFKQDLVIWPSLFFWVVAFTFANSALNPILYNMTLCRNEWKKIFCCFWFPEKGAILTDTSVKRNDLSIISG
Briefly: Agonist activity at human GPR120 expressed in CHO cells assessed as increase in intracellular Ca2+ flux by Fluo 4-AM dye based assay. Format: functional, cell-based. Summed up: as §3
In general terms: Calcium assays in cells follow changes in intracellular calcium, usually with a dye or a luminescent sensor.

Data set [12] can be described thus: Mean residence time (last) in Sprague-Dawley rat plasma at 10 mg/kg administered via oral gavage by LC/MS analysis. The format is ADME, organism-based. Summed up: as §1
The nature of data set [13]: Tmax in Sprague-Dawley rat plasma at 10 mg/kg administered via oral gavage by LC/MS analysis. The format is ADME, organism-based. Summed up: as §1
Data set [14] concerns the target T2, Free fatty acid receptor 1. Briefly: Agonist activity at human GPR40 expressed in CHO cells assessed as increase in intracellular Ca2+ flux by Fluo 4-AM dye based assay. The format is functional, cell-based.
Data set [15] in a line: Oral bioavailability in Sprague-Dawley rat plasma at 10 mg/kg administered via gavage by LC/MS analysis. The format is ADME, organism-based. Summed up: as §1
Data set [16] has as its target T2, Free fatty acid receptor 1. Briefly: Agonist activity at human GPR40 expressed in HEK293T cells transfected with 5 ug of GPR40 expression plasmid assessed as increase in intracellular Ca2+ flux by Fluo 4-AM dye based assay. The format is functional, cell-based. The conditions noted are these: HEK-293T. Summed up:
(§4)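 Plasmid titration: HEK293T cells transiently transfected with 5 μg or 0.05 μg hGPR40 expression plasmid, plated on poly-D-lysine and held 24 h. Loaded with Fluo 4-AM (3 μM) and probenecid (2.5 mM) in HBSS/0.1% BSA for 90 min, washed, equilibrated 10 min. Ca2+ response measured as change in 585/525 ratio after compound addition; mean ± SD of three experiments.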

The nature of data set [17]: Inhibition of hepatobiliary transporter in Sprague-Dawley rat sandwich-cultured rat hepatocytes assessed as decrease in d8-TCA by measuring biliary excretion index at 1 to 25 uM incubated for 15 mins followed by d8-TCA addition measured after 15 mins by LC-MS/MS analysis. The format is ADME. The conditions noted are these: 0.25 h. Summed up: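 Sandwich-cultured hepatocytes from male SD rats exposed to compound 15 min in standard HBSS. Cells rinsed and pre-incubated 15 min at 37 ℃ in standard or Ca2+-free HBSS, then incubated 15 min with compound plus 1 µM d8-TCA. Washed with ice-cold PBS; cellular d8-TCA measured by LC-MS/MS. BEI = (A_HBSS – A_Ca-free)/A_HBSS × 100%.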

Data set [18] is described as follows: AUC (0 to t) in Sprague-Dawley rat plasma at 1 mg/kg, iv by LC/MS analysis. Format: ADME, organism-based. Summed up:
as §1

The target of data set [19] is T2, Free fatty acid receptor 1. Briefly: Agonist activity at human GPR40 expressed in HEK293T cells transfected with 0.05 ug of GPR40 expression plasmid assessed as increase in intracellular Ca2+ flux by Fluo 4-AM dye based assay. As to conditions: HEK-293T. The format is functional, cell-based. Put shortly: as §4
Data set [20] in a line: Half life in Sprague-Dawley rat plasma at 10 mg/kg administered via oral gavage by LC/MS analysis. The format is ADME, organism-based. Summed up:
as §1

Activity calls are given as the source filed them. The calls are words filed in the database; no cut-off is given here.

T2 sequence (O14842 whole entry): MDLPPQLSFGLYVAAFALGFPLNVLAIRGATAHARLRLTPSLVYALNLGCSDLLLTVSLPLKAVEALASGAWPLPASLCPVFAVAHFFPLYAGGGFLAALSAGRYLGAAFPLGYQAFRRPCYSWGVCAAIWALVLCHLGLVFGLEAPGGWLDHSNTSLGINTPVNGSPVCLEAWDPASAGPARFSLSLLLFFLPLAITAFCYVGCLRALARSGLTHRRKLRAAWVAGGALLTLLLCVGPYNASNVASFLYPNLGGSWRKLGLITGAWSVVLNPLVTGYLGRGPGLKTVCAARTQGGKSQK
Chain of Free fatty acid receptor 1 (Mus musculus) (Q76JU9 whole entry): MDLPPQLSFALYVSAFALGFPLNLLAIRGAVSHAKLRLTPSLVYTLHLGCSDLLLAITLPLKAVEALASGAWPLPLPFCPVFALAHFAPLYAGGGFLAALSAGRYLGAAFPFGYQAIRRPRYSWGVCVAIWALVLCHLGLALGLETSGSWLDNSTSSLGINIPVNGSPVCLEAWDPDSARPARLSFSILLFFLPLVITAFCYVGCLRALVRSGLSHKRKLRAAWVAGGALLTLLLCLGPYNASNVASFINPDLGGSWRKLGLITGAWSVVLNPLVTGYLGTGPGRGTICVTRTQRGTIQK

Turning to `CC#C[C@@H](CC(=O)O)c1ccc(OCc2cccc(-c3c(C)cc(OCCCS(C)(=O)=O)cc3C)c2)s1`, the mean residence time (MRT last) (usually the average time that molecules of a dose stay in the body) in data set [1] was determined as 3.2 h; in data set [12], 5 h. Also, the EC50 (as a rule, the concentration giving half of the maximal effect) is greater than 10 µM in data set [2], greater than 10 µM in data set [11] and 0.081 µM in data set [14]. Besides, the outcome (in [3]; in the data set with Mus musculus; in data set [6]; in [16]; in data set [19]) was Active. In addition, the maximal effect (Emax) (commonly the greatest response seen or fitted, relative to the assay's reference) in [4] was 244%. Moreover, the results for the Cmax in data set [5] and in data set [10] were 2180 ng/mL and 834 ng/mL, respectively. In addition, the half-life (usually the time in which the quantity being followed falls by half) in data set [7] is 3.8 h; in data set [20], 3.9 h. In addition, the values for the area under the curve AUC(0-t) in [8] and in data set [18] were 4420 ng·h/mL and 3320 ng·h/mL, respectively. Also, the outcome in data set [9] was inactive. In addition, in [13], the time of peak concentration (Tmax) (usually the time from dosing to the highest level) worked out at 1 h. Also, the bioavailability (in general, dose-corrected exposure relative to a reference, in per cent) in [15] came out at 13.3%. For the same compound, in data set [17], the Activity entry is listed as “Not Active”.
